Measured values of several laboratories.
Protocols differ between the studies behind these lines.
Target: Tyrosine-protein kinase Blk (BLK, Homo sapiens, UniProt P51451)

C1=C/COCc2cc(ccc2OCCN2CCCC2)Nc2nccc(n2)-c2cccc(c2)COC/1
remaining binding (binding; 0.1 µM): 97%

COc1ccc2oc(-c3ccc4nc(N)oc4c3)c/c(=N\c3ccccc3NC(=O)CCN)c2c1
remaining binding (binding; 1 µM): 92%

CC#CC(=O)N1CCC[C@H]1c1nc(-c2ccc(C(=O)Nc3ccccn3)cc2)c2c(N)nccn12
inhibition (enzyme activity, inhibitor; 1 µM): 47%

Cc1ccc(NC(=O)c2ccnc(C(F)(F)F)c2)cc1-c1cc(OCCO)nc(N2CCOCC2)c1
remaining binding (binding, competition with immobilised ligand; 1 µM): 100%

CO[C@@H]1[C@H](N(C)C(=O)c2ccccc2)C[C@H]2O[C@]1(C)n1c3ccccc3c3c4c(c5c6ccccc6n2c5c31)C(=O)NC4
inhibition (enzyme activity, inhibitor; 1 µM): 79%

CC(C)S(=O)(=O)c1ccc2nccc(Nc3ccc4sc(C5CCCC5)nc4c3)c2c1
activity vs control (enzyme activity, inhibitor; 1 µM): 80%

C[C@H]1CC[C@H](n2c3cnccc3c3cnc(Nc4ccc5c(n4)CCN(C(=O)CO)C5)nc32)CC1
remaining binding (cell-free assay, competition with immobilised ligand; 1 µM): 53%

CCCCC(=O)Nc1ccc(-c2ccc3ncn(CCC)c(=O)c3c2)cn1
remaining binding (binding, competition with immobilised ligand; 0.5 µM): 83%
